{"source": "ChEMBL document CHEMBL1671855", "about": "“Establishment of a cell-based assay for screening of compounds inhibiting very early events in the cytomegalovirus replication cycle and characterization of a compound identified using the assay” (Antimicrob Agents Chemother, 2008)", "key": {"Caviid betaherpesvirus 2": {"system": "Caviid betaherpesvirus 2", "test": "Antiviral activity against Guinea pig cytomegalovirus (strain 22122; ATCC VR-682) infected in guinea pig lung fibroblast after 6 to 7 days by plaque reduction assay", "format": "functional, organism-based", "outline": "(§1)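 Semiconfluent fibroblasts (HCMV Towne in HFL, GPCMV in guinea pig lung fibroblasts, MCMV Smith in NIH 3T3) in 12-well plates inoculated with 50 or 100 PFU, centrifuged 600 × g 30 min, 1–2 h at 37°C; inoculum replaced by twofold compound dilutions in 1% methylcellulose, 4% FBS. Incubation 4–5 d MCMV, 6–7 d GPCMV, 10–12 d HCMV; crystal violet/formalin stain, plaques counted, triplicate; EC50 by linear regression of log concentration vs % plaque reduction.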"}, "Human betaherpesvirus 5 [1]": {"system": "Human betaherpesvirus 5", "test": "Antiviral activity against Human cytomegalovirus Towne infected in human HFL after 10 to 12 days by plaque reduction assay", "format": "functional, organism-based", "conditions": "Human betaherpesvirus 5, Towne", "outline": "as §1"}, "[2]": {"test": "Antiviral activity against Murine cytomegalovirus strain Smith infected in mouse NIH 3T3 cells after 4 to 5 days by plaque reduction assay", "format": "functional, cell-based", "conditions": "Murid betaherpesvirus 1, NIH3T3", "outline": "as §1"}, "Human betaherpesvirus 5 [3]": {"system": "Human betaherpesvirus 5", "test": "Antiviral activity against Human cytomegalovirus Towne infected in human hTERT-BJ1 cells assessed as inhibition of virus induced infection after 12 hrs post infection by luciferase reporter gene assay", "format": "functional, organism-based", "conditions": "BJ", "outline": "(§2)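 hTERT-BJ1 cells (3 × 10^4/well, 96-well) infected next day with 2 × 10^3 PFU HCMV Towne and given 20 μM compound or DMSO over varied windows: added at set times and kept to harvest, removed at set times, or present 24 h from set start times. Luciferase measured at 48 h p.i. in three wells; mean and SD.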"}, "Human betaherpesvirus 5 [4]": {"system": "Human betaherpesvirus 5", "test": "Antiviral activity against Human cytomegalovirus Towne infected in human hTERT-BJ1 cells assessed as decrease in IE2 mRNA level at 5 uM after 24 hrs by immunofluorescent assay", "format": "functional, organism-based", "conditions": "BJ"}, "Human betaherpesvirus 5 [5]": {"system": "Human betaherpesvirus 5", "test": "Antiviral activity against 0.05 MOI Human cytomegalovirus Towne infected in human hTERT-BJ1 cells assessed as decrease in IE1 gene expression at 20 uM after 24 hrs by RT-PCR", "format": "functional, organism-based", "conditions": "BJ", "outline": "(§3)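 hTERT-BJ1 cells (4 × 10^5 per T12.5 flask) infected with HCMV at MOI 0.05, cultured with DMSO, 15 μM roscovitine or 20 μM test compound for set periods; cells washed with PBS, stored at −80°C, total RNA purified; IE1, IE2 and G6PD transcripts by quantitative RT-PCR, IE1/IE2 given as CT after normalization to G6PD; triplicate experiments, mean and SD.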"}, "Human betaherpesvirus 5 [6]": {"system": "Human betaherpesvirus 5", "test": "Antiviral activity against 0.05 MOI Human cytomegalovirus Towne infected in human hTERT-BJ1 cells assessed as decrease in IE2 gene expression at 20 uM after 24 hrs by […]", "format": "functional, organism-based", "conditions": "BJ", "outline": "as §3"}, "Human betaherpesvirus 5 [7]": {"system": "Human betaherpesvirus 5", "test": "Antiviral activity against 0.05 MOI Human cytomegalovirus Towne infected in human hTERT-BJ1 cells assessed as decrease in IE1 gene expression at 15 uM after 24 hrs by RT-PCR", "format": "functional, organism-based", "conditions": "BJ", "outline": "as §3"}, "Human betaherpesvirus 5 [8]": {"system": "Human betaherpesvirus 5", "test": "Antiviral activity against 0.05 MOI Human cytomegalovirus Towne infected in human hTERT-BJ1 cells assessed as decrease in IE2 gene expression at 15 uM after 24 hrs by […]", "format": "functional, organism-based", "conditions": "BJ", "outline": "as §3"}, "Human betaherpesvirus 5 [9]": {"system": "Human betaherpesvirus 5", "test": "Antiviral activity against Human cytomegalovirus Towne infected in human hTERT-BJ1 cells assessed as decrease in G6PD gene expression at 20 uM after 24 hrs by RT-PCR", "format": "functional, organism-based", "conditions": "BJ", "outline": "as §3"}, "Human betaherpesvirus 5 [10]": {"system": "Human betaherpesvirus 5", "test": "Antiviral activity against Human cytomegalovirus Towne infected in human hTERT-BJ1 cells assessed as decrease in G6PD gene expression at 15 uM after 24 hrs by RT-PCR", "format": "functional, organism-based", "conditions": "BJ", "outline": "as §3"}, "Human betaherpesvirus 5 [11]": {"system": "Human betaherpesvirus 5", "test": "Antiviral activity against Human cytomegalovirus Towne infected in human hTERT-BJ1 cells assessed as inhibition of attachment of virus particles to the cell surface at 20 uM after 2 hrs post infection by quantitative PCR", "format": "functional, organism-based", "conditions": "BJ"}, "Human betaherpesvirus 5 [12]": {"system": "Human betaherpesvirus 5", "test": "Antiviral activity against Human cytomegalovirus Towne infected in human hTERT-BJ1 cells assessed as inhibition of attachment of virus particles to the cell surface at 1 mg/ml after 2 hrs post infection by quantitative PCR", "format": "functional, organism-based", "conditions": "BJ"}, "Human betaherpesvirus 5 [13]": {"system": "Human betaherpesvirus 5", "test": "Antiviral activity against Human cytomegalovirus Towne infected in human hTERT-BJ1 cells assessed as decrease in ICP22 mRNA level at 20 uM after 48 hrs by immunofluorescent assay", "format": "functional, organism-based", "conditions": "BJ"}, "[14]": {"test": "Cytotoxicity against human hTERT-BJ1 cells", "format": "cell-based, BJ", "outline": "(§4)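 Cells at 20–25% confluence in 96-well plates cultured 2–4 days with twofold serial compound dilutions or matching DMSO; supernatant removed, cells rinsed, viability read as ATP luminescence (CellTiter-Glo); triplicate; 50% cytotoxic concentration from log concentration vs RLU plot.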"}, "[15]": {"test": "Cytotoxicity against HLF cells", "format": "cell-based", "conditions": "human", "outline": "as §4"}, "[16]": {"test": "Selectivity index, ratio of CC50 for human hTERT-BJ1 cells to EC50 for Human cytomegalovirus Towne", "format": "toxicity, cell-based, BJ", "conditions": "read-out: Selectivity Index"}, "[17]": {"test": "Selectivity index, ratio of CC50 for human lung fibroblast cells to EC50 for Human cytomegalovirus Towne", "format": "toxicity, cell-based", "conditions": "read-out: Selectivity Index"}, "Human betaherpesvirus 5 [18]": {"system": "Human betaherpesvirus 5", "test": "Antiviral activity against Human cytomegalovirus RC256 infected in human hTERT-BJ1 cells after 1 hr by Immunostaining and Xgal staining", "format": "functional, organism-based", "conditions": "Human betaherpesvirus 5, RC256, BJ", "outline": "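hTERT-BJ1 cells infected with HCMV RC256, a β-galactosidase-expressing recombinant Towne strain, in the presence of various compound concentrations; infected cells counted after X-Gal staining to derive EC50.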"}, "Human betaherpesvirus 5 [19]": {"system": "Human betaherpesvirus 5", "test": "Antiviral activity against human cytomegalovirus Towne infected in human U4C-48 cells assessed as decrease in viral titer by luciferase reporter gene assay", "format": "functional, organism-based", "conditions": "Human betaherpesvirus 5, Towne", "outline": "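U4C-48 reporter cells (U373MG carrying TRL4 promoter-luciferase) infected with HCMV laboratory strain or clinical isolates and cultured 2 days with compound dilutions; luciferase read by chemiluminescence, triplicate. EC50 taken as concentration reducing luciferase to the level of cells given half the virus inoculum.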"}, "Human betaherpesvirus 5 [20]": {"system": "Human betaherpesvirus 5", "test": "Antiviral activity against Human cytomegalovirus AD169 infected in human U4C-48 cells assessed as decrease in viral titer by luciferase reporter gene assay", "format": "functional, organism-based", "conditions": "Human betaherpesvirus 5, AD169, U4C-48"}, "Human betaherpesvirus 5 [21]": {"system": "Human betaherpesvirus 5", "test": "Antiviral activity against 0.05 MOI Human cytomegalovirus Towne infected in human hTERT-BJ1 cells assessed as inhibition of viral DNA replication at 5 uM by qPCR", "format": "functional, organism-based", "conditions": "BJ", "outline": "(§5)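 hTERT-BJ1 cells infected with HCMV at MOI 0.05 or 3.0, cultured for set durations with DMSO, 20 μM or 5 μM compound; DNA extracted (QIAamp) and HCMV UL83 and human albumin genes quantified by qPCR against plasmid and cellular DNA standards; viral copies divided by albumin copies as copies per cell; triplicate experiments, mean and SD.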"}, "Human betaherpesvirus 5 [22]": {"system": "Human betaherpesvirus 5", "test": "Antiviral activity against 0.05 MOI Human cytomegalovirus Towne infected in human hTERT-BJ1 cells assessed as inhibition of viral DNA replication at 20 uM by qPCR", "format": "functional, organism-based", "conditions": "BJ", "outline": "as §5"}, "Human betaherpesvirus 5 [23]": {"system": "Human betaherpesvirus 5", "test": "Antiviral activity against 3 MOI Human cytomegalovirus Towne infected in human hTERT-BJ1 cells assessed as inhibition of viral DNA replication at 5 uM by qPCR", "format": "functional, organism-based", "conditions": "BJ", "outline": "as §5"}, "Human betaherpesvirus 5 [24]": {"system": "Human betaherpesvirus 5", "test": "Antiviral activity against 3 MOI Human cytomegalovirus Towne infected in human hTERT-BJ1 cells assessed as inhibition of viral DNA replication at 20 uM by qPCR", "format": "functional, organism-based", "conditions": "BJ", "outline": "as §5"}, "Human betaherpesvirus 5 [25]": {"system": "Human betaherpesvirus 5", "test": "Antiviral activity against Human cytomegalovirus Towne infected in human hTERT-BJ1 cells assessed as inhibition of virus induced infection after 24 hrs post infection by luciferase reporter gene assay", "format": "functional, organism-based", "conditions": "BJ", "outline": "as §2"}, "Human betaherpesvirus 5 [26]": {"system": "Human betaherpesvirus 5", "test": "Antiviral activity against Human cytomegalovirus Towne infected in human hTERT-BJ1 cells assessed as inhibition of virus induced infection after 48 hrs post infection by luciferase reporter gene assay", "format": "functional, organism-based", "conditions": "BJ", "outline": "as §2"}, "Human betaherpesvirus 5 [27]": {"system": "Human betaherpesvirus 5", "test": "Antiviral activity against Human cytomegalovirus Towne infected in human hTERT-BJ1 cells assessed as inhibition of virus induced infection after 6 hrs post infection by luciferase reporter gene assay", "format": "functional, organism-based", "conditions": "BJ", "outline": "as §2"}, "Human betaherpesvirus 5 [28]": {"system": "Human betaherpesvirus 5", "test": "Antiviral activity against Human cytomegalovirus Towne infected in human hTERT-BJ1 cells assessed as decrease in IE1 mRNA level at 5 uM after 24 hrs by immunofluorescent assay", "conditions": "BJ"}}, "note": "Active and inactive are the calls of the source. No cut-off for these calls is given here.", "data": [{"smiles": "Nc1nc2c(ncn2COC(CO)CO)c(=O)[nH]1", "note": "[GANCICLOVIR]", "values": [{"measurement": "EC50", "setting": "Caviid betaherpesvirus 2", "value": 25.9, "unit": "µM"}, {"measurement": "EC50", "setting": "Human betaherpesvirus 5 [1]", "value": 1.4, "unit": "µM"}, {"measurement": "EC50", "setting": "[2]", "value": 5.7, "unit": "µM"}]}, {"smiles": "NC(=O)C1CCN(c2c(Cl)cncc2Cl)CC1", "values": [{"measurement": "inhibition", "setting": "Human betaherpesvirus 5 [3]", "value": "Active"}, {"measurement": "inhibition", "setting": "Human betaherpesvirus 5 [4]", "value": "Active"}, {"measurement": "Activity", "setting": "Human betaherpesvirus 5 [5]", "value": "Active"}, {"measurement": "Activity", "setting": "Human betaherpesvirus 5 [6]", "value": "Active"}, {"measurement": "Activity", "setting": "Human betaherpesvirus 5 [7]", "value": "Active"}, {"measurement": "Activity", "setting": "Human betaherpesvirus 5 [8]", "value": "Active"}, {"measurement": "Activity", "setting": "Human betaherpesvirus 5 [9]", "value": "inactive"}, {"measurement": "Activity", "setting": "Human betaherpesvirus 5 [10]", "value": "inactive"}, {"measurement": "inhibition", "setting": "Human betaherpesvirus 5 [11]", "value": "inactive"}, {"measurement": "inhibition", "setting": "Human betaherpesvirus 5 [12]", "value": "Active"}, {"measurement": "inhibition", "setting": "Human betaherpesvirus 5 [13]", "value": "Active"}, {"measurement": "EC50", "setting": "Caviid betaherpesvirus 2", "value": 6.2, "unit": "µM"}, {"measurement": "EC50", "setting": "Human betaherpesvirus 5 [1]", "value": 2.5, "unit": "µM"}, {"measurement": "EC50", "setting": "[2]", "value": 3, "unit": "µM"}, {"measurement": "CC50", "setting": "[14]", "value": 100, "unit": "µM"}, {"measurement": "CC50", "setting": "[15]", "value": 100, "unit": "µM"}, {"measurement": "selectivity ratio", "setting": "[16]", "value": "> 10"}, {"measurement": "selectivity ratio", "setting": "[17]", "value": "> 10"}, {"measurement": "EC50", "setting": "Human betaherpesvirus 5 [18]", "value": 3.5, "unit": "µM"}, {"measurement": "EC50", "setting": "Human betaherpesvirus 5 [19]", "value": 5, "unit": "µM"}, {"measurement": "EC50", "setting": "Human betaherpesvirus 5 [20]", "value": 5, "unit": "µM"}, {"measurement": "inhibition", "setting": "Human betaherpesvirus 5 [21]", "value": "Active"}, {"measurement": "inhibition", "setting": "Human betaherpesvirus 5 [22]", "value": "Active"}, {"measurement": "inhibition", "setting": "Human betaherpesvirus 5 [23]", "value": "Active"}, {"measurement": "inhibition", "setting": "Human betaherpesvirus 5 [24]", "value": "Active"}, {"measurement": "inhibition", "setting": "Human betaherpesvirus 5 [25]", "value": "Active"}, {"measurement": "inhibition", "setting": "Human betaherpesvirus 5 [26]", "value": "inactive"}, {"measurement": "inhibition", "setting": "Human betaherpesvirus 5 [27]", "value": "Active"}, {"measurement": "inhibition", "setting": "Human betaherpesvirus 5 [28]", "value": "Active"}]}]}
